HCV NS3 hel inh: blocks Hepatitis C virus NS3 helicase unwinding. NS3 helicase DNA unwinding, Cy5 molecular beacon fluorescence. hit rate 0.56% among 290,000. inhibition, % at 10.9 µM;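 active = inhibition above the mean of all tested compounds plus 3 SD, set per campaign, cut at about 35% in these data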
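Measured by: Cy5 fluorescence, 0 and 60 min reads / Assay system: NS3 helicase fragment of HCV / Control set: low DMSO, high thioflavine S at 110 µM / Times: 1 h reaction at 25 °C, ATP-initiated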
HCV core dimer: HCV core protein dimerization inhibition | TR-FRET GST/Flag-core106 dimerization, 1536-well | inhibition, % at 5 µM | hit rate 0.33% among 300,000 | AID 1899;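 active = inhibition above the mean of all tested compounds plus 3 SD, set per screening campaign, cut at about 45% in these data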
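System – GST-tagged and Flag-tagged HCV core protein residues 1-106 · Repeats – one well for each compound · Technique – TR-FRET 671 and 617 nm emission · Doses – one concentration, 5 µM, in 0.5% DMSO · Times – 4 h, 22.5 °C incubation · Also added – Eu donor and XL665 acceptor anti-tag antibodies · Measure – percent inhibition of core106 dimerization signal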
PP1 inh: PP1-alpha (human) inhibition in PP5 counter-screen; hit rate 0.9% among 320,000; P62136; purified PP1alpha, OMFP fluorescence; inhibition, % at 6.7 µM;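 active = inhibition above the mean inhibition of all tested compounds plus 3 SD, computed separately for each screening campaign, cut at about 15% in these data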
Target sequence (P62136 whole entry, looked up): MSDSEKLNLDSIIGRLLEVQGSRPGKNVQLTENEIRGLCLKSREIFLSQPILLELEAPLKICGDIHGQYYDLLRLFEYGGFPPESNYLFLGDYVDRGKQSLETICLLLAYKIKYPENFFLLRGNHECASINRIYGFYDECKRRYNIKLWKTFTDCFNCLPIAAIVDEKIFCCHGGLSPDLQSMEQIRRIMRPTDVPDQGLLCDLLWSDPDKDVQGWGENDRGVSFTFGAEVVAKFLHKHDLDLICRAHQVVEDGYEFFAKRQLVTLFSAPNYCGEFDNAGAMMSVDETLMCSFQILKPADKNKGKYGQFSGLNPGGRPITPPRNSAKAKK
ZTA counter: blocks Epstein-Barr virus ZTA, an EBNA-1 counter-screen | AID 2234 | ZTA-DNA binding, fluorescence polarization | inhibition, % at 11 µM | hit rate 0.15% among 320,000; in the data active = inhibition above about 33%
Target sequence (P03206 whole entry, looked up): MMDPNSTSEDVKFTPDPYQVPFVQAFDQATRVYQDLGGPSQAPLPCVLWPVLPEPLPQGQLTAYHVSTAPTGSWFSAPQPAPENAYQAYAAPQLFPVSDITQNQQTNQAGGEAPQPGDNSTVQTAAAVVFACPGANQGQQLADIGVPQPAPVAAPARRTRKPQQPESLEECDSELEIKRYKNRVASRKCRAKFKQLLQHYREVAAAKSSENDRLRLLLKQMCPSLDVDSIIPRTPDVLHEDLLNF
EBNA-1 inh: blocks EBNA-1 binding to DNA. inhibition, % at 14.8 µM. hit rate 0.34% among 300,000. EBNA-1 DNA binding, fluorescence polarization. AID 1950; in the data active = inhibition above about 28%
PP1 inh confirm: confirmation of human PP1 phosphatase inhibitors; shares compounds with PP1 inh; purified PP1alpha, OMFP substrate fluorescence; inhibition, % at 6.7 µM; hit rate 52% among 1,900;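 active = mean PP1 inhibition above a set limit taken from the earlier primary screen, cut at about 15% in these data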
PP5 counter: counter-screen for PP1 inhibitors: human PP5 phosphatase inhibition; shares compounds with PP1 inh; purified PP5c, OMFP fluorescence; inhibition, % at 6.7 µM; hit rate 4% among 1,900;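 active = mean PP5 inhibition over triplicate wells above about 9.5% taken from the earlier PP1 screen, limit read from the data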
Each line names hits and unclear results; the compound was inactive in the other large screens (follow-up assays come after a bar, where shown). Hits are enriched below; roughly 1.9% of the tested compounds scored in any of these assays.

O=C(O)C1C2CCC(O2)C1C(=O)Nc1cccc(Cl)c1 (stereo not given)	PP1 inh 70 | PP1 inh confirm 17 | PP5 counter 25
CCn1c(=O)c(C(=O)NNC(=O)c2ccccc2Cl)c(O)c2ccccc21	PP1 inh 19 | PP1 inh confirm inactive | PP5 counter inactive
CCOC(=O)C1CCN(C(=O)Nc2ccc3nc(-c4ccco4)c(-c4ccco4)nc3c2)CC1	HCV core dimer 72, PP1 inh 31 | PP1 inh confirm inactive | PP5 counter inactive
Nc1c(C(=O)N/N=C/c2ccc(Cl)cc2)cnn1-c1ccccc1	none
Cn1c(/C(C#N)=C/c2cccc(O)c2)nc2ccccc21	none
CCOC(=O)C1CCCN(c2ccc(NC(=O)c3snc4c(=O)[nH]cnc34)cc2)C1 (stereo not given)	PP1 inh 23 | PP1 inh confirm 26 | PP5 counter inactive
CCOCCCn1c(=NC(=O)c2ccco2)c(C(=O)OCC)cc2c(=O)n3cccc(C)c3nc21	none
O=C(Nc1nccs1)c1ccc(-c2ccc([N+](=O)[O-])cc2)o1	PP1 inh 18 | PP1 inh confirm 23 | PP5 counter inactive
C(=N\Nc1nc2ccccc2[nH]1)/c1cccc2cccnc12	PP1 inh 18 | PP1 inh confirm inactive | PP5 counter inactive
O=C1c2cccnc2C(=O)N1Cc1ccc(S(=O)(=O)NCc2ccco2)s1	none
Cc1noc(NS(=O)(=O)c2ccc(NC(=O)Nc3ccc(Cl)c(Cl)c3)cc2)c1C	PP1 inh 18 | PP1 inh confirm inactive | PP5 counter inactive
CCOC(=O)[C@@H]1[C@H]2COc3cc(OC)ccc3[C@H]2N2C(=O)N(c3cccc(Cl)c3)C(=O)[C@@]12C	none
Cc1nn(Cc2ccc(Cl)cc2Cl)c(C)c1NC(=O)C1C2CCC(O2)C1C(=O)O (stereo not given)	PP1 inh 32 | PP1 inh confirm inactive | PP5 counter 23
O=[N+]([O-])c1cc(/C=N/Nc2nc3ccccc3[nH]2)c(O)cc1O	PP1 inh 18 | PP1 inh confirm 31 | PP5 counter inactive
COc1ccc(N2CCN(CCNS(=O)(=O)c3ccc(C)cc3)CC2)cc1	none
O=C1CCCN1c1ccc(C(=O)N(Cc2nnc(-c3ccc(Cl)cc3)o2)C2CC2)cc1	PP1 inh 18 (no result: HCV NS3 hel inh) | PP1 inh confirm inactive | PP5 counter inactive
C=C(C)CN(CC)c1nc(N)c2c(N)nc3c(c2c1C#N)CC(=O)N3C12CC3CC(CC(C3)C1)C2	PP1 inh 19 | PP1 inh confirm inactive | PP5 counter inactive
COc1ccc(C)cc1NC(=O)CCc1ccc(S(=O)(=O)N2CCOCC2)cc1	none (no result: HCV NS3 hel inh, HCV core dimer, EBNA-1 inh)
Cc1nn(C)cc1CNC(=O)C1C2CCC(O2)C1C(=O)O (stereo not given)	PP1 inh 62 | PP1 inh confirm 37 | PP5 counter 41
CCC(=O)N/N=C/c1ccc(-c2ccc([N+](=O)[O-])cc2)o1	none
O=C1N=C(N2CCC(Cc3ccccc3)CC2)S/C1=C/c1cn[nH]c1-c1ccccc1	PP1 inh 21 | PP1 inh confirm inactive | PP5 counter inactive
CCc1cc(=O)[nH]c(SCC(=O)NCc2ccc3c(c2)OCO3)n1	none (no result: HCV NS3 hel inh)
O=C(CCNC(=O)c1ccc(Cl)cc1)Nc1cccc(S(=O)(=O)N2CCCCCC2)c1	none (no result: HCV NS3 hel inh)
CCOc1ccc(C2C=C(c3ccccc3)Nc3nnnn32)cc1 (stereo not given)	none
O=c1c(Cl)c(N/N=C/c2ccc(Cl)cc2)cnn1-c1ccccc1	PP1 inh 29 | PP1 inh confirm 21 | PP5 counter inactive
Cc1cc(C)c2c3c(sc2n1)C(=O)N(c1ccccc1)CC(=O)N3	none
CN(C)S(=O)(=O)c1ccc(Cl)c(C(=O)Nc2ccc(S(=O)(=O)N3CCOCC3)cc2)c1	none
N#Cc1c(N2CCCC(O)C2)nc(N)c2c(N)nc3c(c12)CC(=O)N3C12CC3CC(CC(C3)C1)C2 (stereo not given)	HCV core dimer 52, PP1 inh 19 | PP1 inh confirm inactive | PP5 counter 57
Cn1c(=O)[nH]c2ncccc21	PP1 inh 28 | PP1 inh confirm inactive | PP5 counter inactive
CCOC(=O)C1(Cc2cccc(OC)c2)CCN(Cc2cccn2-c2nccs2)CC1	none
Cc1ccc(Nc2nc(NCCO)c3ccccc3n2)cc1C	none
COC(=O)CCC(=O)OC1(C)C(=O)C2=CN(c3ccccc3)C(c3ccc(OC)cc3)=CC2=C(Br)C1=O (stereo not given)	PP1 inh 22 (no result: HCV NS3 hel inh) | PP1 inh confirm inactive | PP5 counter 25
CCn1c(=O)c(C(=O)Nc2ncccc2C)c(O)c2ccccc21	PP1 inh 21 | PP1 inh confirm 25 | PP5 counter inactive
O=C(Nc1ccccc1N1CCN(C(=O)c2ccc(Cl)cc2)CC1)c1cc(Br)ccc1Cl	PP1 inh 18 | PP1 inh confirm inactive | PP5 counter inactive
Cn1c(=O)c(C(=O)NNC(=O)c2ccccc2F)c(O)c2ccccc21	PP1 inh 18 | PP1 inh confirm inactive | PP5 counter inactive
CCOc1ccc(S(=O)(=O)NC2CCCCCC2)cc1	none
O=C(O)C1C2CCC(O2)C1C(=O)NCc1ccc(Cl)cc1 (stereo not given)	PP1 inh 32 | PP1 inh confirm 17 | PP5 counter 32
Cc1cc(C)cc(-n2c(SCC(=O)NCc3ccc4c(c3)OCO4)nc3ccccc3c2=O)c1	none
Cc1nc2nc(SCc3ccc([N+](=O)[O-])cc3)[nH]c2cc1Br	none
CCCn1c(=O)c(C(=O)NNC(=O)c2cccc([N+](=O)[O-])c2)c(O)c2ccccc21	PP1 inh 20 | PP1 inh confirm 19 | PP5 counter inactive
Cc1ccc(-c2nn(-c3ccccc3)c3[nH]c(=O)c(CNCc4ccccc4)cc23)cc1	PP1 inh 27 | PP1 inh confirm 27 | PP5 counter inactive
COC(=O)c1cn(NC(=O)c2ccc(OC)c(OC)c2)c(=O)c2ccccc12	none
CC1CN(C(=O)CCCN2C(=O)c3ccccc3C2=O)CC(C)O1 (stereo not given)	none (no result: HCV core dimer, PP1 inh, ZTA counter, EBNA-1 inh)
CCc1ccc(Nc2nnc(SCn3nnc4ccccc4c3=O)s2)cc1	none
COc1ccccc1C1C2=C(N=c3s/c(=C/c4cccc(OCC(=O)O)c4)c(=O)n31)c1ccccc1CC2 (stereo not given)	PP1 inh 20 | PP1 inh confirm 19 | PP5 counter inactive
COc1ccc(CN2C(=O)c3cccnc3C2Nc2ccc(C)cc2)cc1 (stereo not given)	none
O=C(Nc1ccc(F)cc1)C1CCN(S(=O)(=O)c2cccc3nonc23)CC1	none
COc1ccc2oc(C(=O)Nc3nnc(C)s3)c(C)c2c1	none (no result: HCV NS3 hel inh, HCV core dimer, EBNA-1 inh)

Screening results (PubChem BioAssay)
